Assay results published in ChEMBL document CHEMBL2375313, “Synthesis, in vitro antitumor evaluation and DNA-binding study of novel tetrahydroquinolines and some derived tricyclic and tetracyclic ring systems” (Eur J Med Chem, 2013).

Experiments:
Assay type in all cases: functional
MCF7 = assay: Cytotoxicity against human MCF7 cells assessed as growth inhibition at 10 uM after 48 hrs by sulphorhodamine B assay; settings: MCF7, 48 h, read-out: GI
Outline: (§1)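 NCI-60 one-dose screen per the NCI Drug Evaluation Branch protocol. Cells given a single 10 µM concentration with 48 h continuous exposure. Growth estimated by sulphorhodamine B protein assay. Result expressed as percentage growth inhibition relative to untreated growth.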

SF-268 = assay: Cytotoxicity against human SF268 cells assessed as growth inhibition at 10 uM after 48 hrs by sulphorhodamine B assay; settings: SF-268, 48 h, read-out: GI; outline: as §1
HCT-15 = assay: Cytotoxicity against human HCT15 cells assessed as growth inhibition at 10 uM after 48 hrs by sulphorhodamine B assay; settings: HCT-15, 48 h, read-out: GI; outline: as §1
[1] = Cytotoxicity against human EKVX cells assessed as growth inhibition at 10 uM after 48 hrs by sulphorhodamine B assay; settings: read-out: GI; outline: as §1
MOLT-4 = assay: Cytotoxicity against human MOLT4 cells assessed as growth inhibition at 10 uM after 48 hrs by sulphorhodamine B assay; settings: MOLT-4, 48 h, read-out: GI; outline: as §1
UO-31 = assay: Cytotoxicity against human UO31 cells assessed as growth inhibition at 10 uM after 48 hrs by sulphorhodamine B assay; settings: UO-31, 48 h, read-out: GI; outline: as §1
A549 = assay: Cytotoxicity against human A549 cells assessed as growth inhibition at 10 uM after 48 hrs by sulphorhodamine B assay; settings: A549, 48 h, read-out: GI; outline: as §1
HT-29 = assay: Cytotoxicity against human HT-29 cells assessed as growth inhibition at 10 uM after 48 hrs by sulphorhodamine B assay; settings: HT-29, 48 h, read-out: GI; outline: as §1
HCT-116 = assay: Cytotoxicity against human HCT116 cells assessed as growth inhibition at 10 uM after 48 hrs by sulphorhodamine B assay; settings: HCT-116, 48 h, read-out: GI; outline: as §1
OVCAR-4 = assay: Cytotoxicity against human OVCAR4 cells assessed as growth inhibition at 10 uM after 48 hrs by sulphorhodamine B assay; settings: OVCAR-4, 48 h, read-out: GI; outline: as §1
SNB-75 = assay: Cytotoxicity against human SNB75 cells assessed as growth inhibition at 10 uM after 48 hrs by sulphorhodamine B assay; settings: SNB-75, 48 h, read-out: GI; outline: as §1
SK-MEL-2 = assay: Cytotoxicity against human SK-MEL-2 cells assessed as growth inhibition at 10 uM after 48 hrs by sulphorhodamine B assay; settings: SK-MEL-2, 48 h, read-out: GI; outline: as §1
MDA-MB-435 = assay: Cytotoxicity against human MDA-MB-435 cells assessed as growth inhibition at 10 uM after 48 hrs by sulphorhodamine B assay; settings: MDA-MB-435, 48 h, read-out: GI; outline: as §1
U-251 = assay: Cytotoxicity against human U251 cells assessed as growth inhibition at 10 uM after 48 hrs by sulphorhodamine B assay; settings: U-251, 48 h, read-out: GI; outline: as §1
MDA-MB-468 = assay: Cytotoxicity against human MDA-MB-468 cells assessed as growth inhibition at 10 uM after 48 hrs by sulphorhodamine B assay; settings: MDA-MB-468, 48 h, read-out: GI; outline: as §1
IGROV-1 = assay: Cytotoxicity against human IGROV1 cells assessed as growth inhibition at 10 uM after 48 hrs by sulphorhodamine B assay; settings: IGROV-1, 48 h, read-out: GI; outline: as §1
SR = assay: Cytotoxicity against human SR cells assessed as growth inhibition at 10 uM after 48 hrs by sulphorhodamine B assay; settings: read-out: GI; outline: as §1
SK-MEL-5 = assay: Cytotoxicity against human SK-MEL-5 cells assessed as growth inhibition at 10 uM after 48 hrs by sulphorhodamine B assay; settings: SK-MEL-5, 48 h, read-out: GI; outline: as §1
LOX IMVI = assay: Cytotoxicity against human LOXIMVI cells assessed as growth inhibition at 10 uM after 48 hrs by sulphorhodamine B assay; settings: read-out: GI; outline: as §1
CAKI-1 = assay: Cytotoxicity against human Caki1 cells assessed as growth inhibition at 10 uM after 48 hrs by sulphorhodamine B assay; settings: CAKI-1, 48 h, read-out: GI; outline: as §1
OVCAR-5 = assay: Cytotoxicity against human OVCAR5 cells assessed as growth inhibition at 10 uM after 48 hrs by sulphorhodamine B assay; settings: OVCAR-5, 48 h, read-out: GI; outline: as §1
PC-3 = assay: Cytotoxicity against human PC3 cells assessed as growth inhibition at 10 uM after 48 hrs by sulphorhodamine B assay; settings: PC-3, 48 h, read-out: GI; outline: as §1
RPMI-8226 = assay: Cytotoxicity against human RPMI8226 cells assessed as growth inhibition at 10 uM after 48 hrs by sulphorhodamine B assay; settings: RPMI-8226, 48 h, read-out: GI; outline: as §1
SK-OV-3 = assay: Cytotoxicity against human SKOV3 cells assessed as growth inhibition at 10 uM after 48 hrs by sulphorhodamine B assay; settings: SK-OV-3, 48 h, read-out: GI; outline: as §1
HOP-92 = assay: Cytotoxicity against human HOP92 cells assessed as growth inhibition at 10 uM after 48 hrs by sulphorhodamine B assay; settings: HOP-92, 48 h, read-out: GI; outline: as §1
RXF 393 = assay: Cytotoxicity against human RXF393 cells assessed as growth inhibition at 10 uM after 48 hrs by sulphorhodamine B assay; settings: RXF 393, 48 h, read-out: GI; outline: as §1
M14 = assay: Cytotoxicity against human M14 cells assessed as growth inhibition at 10 uM after 48 hrs by sulphorhodamine B assay; settings: M14, 48 h, read-out: GI; outline: as §1
HL-60(TB) = assay: Cytotoxicity against human HL-60(TB) cells assessed as growth inhibition at 10 uM after 48 hrs by sulphorhodamine B assay; settings: HL-60, 48 h, read-out: GI
Outline: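 NCI-60 one-dose primary screen run to the Drug Evaluation Branch protocol. Cells are exposed to a single 10 µM concentration for 48 h continuously, and growth is read by SRB protein assay. Data are reported as percent growth of treated cells, expressed as % growth inhibition.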

Hs-578T = assay: Cytotoxicity against human Hs578T cells assessed as growth inhibition at 10 uM after 48 hrs by sulphorhodamine B assay; settings: read-out: GI; outline: as §1
ACHN = assay: Cytotoxicity against human ACHN cells assessed as growth inhibition at 10 uM after 48 hrs by sulphorhodamine B assay; settings: read-out: GI; outline: as §1
A498 = assay: Cytotoxicity against human A498 cells assessed as growth inhibition at 10 uM after 48 hrs by sulphorhodamine B assay; settings: A498, 48 h, read-out: GI; outline: as §1
NCI-H23 = assay: Cytotoxicity against human NCI-H23 cells assessed as growth inhibition at 10 uM after 48 hrs by sulphorhodamine B assay; settings: NCI-H23, 48 h, read-out: GI; outline: as §1
NCI/ADR-RES = assay: Cytotoxicity against human NCI/ADR-RES cells assessed as growth inhibition at 10 uM after 48 hrs by sulphorhodamine B assay; settings: read-out: GI; outline: as §1
SNB-19 = assay: Cytotoxicity against human SNB19 cells assessed as growth inhibition at 10 uM after 48 hrs by sulphorhodamine B assay; settings: SNB-19, 48 h, read-out: GI; outline: as §1
UACC-62 = assay: Cytotoxicity against human UACC62 cells assessed as growth inhibition at 10 uM after 48 hrs by sulphorhodamine B assay; settings: UACC-62, 48 h, read-out: GI; outline: as §1
K562 = assay: Cytotoxicity against human K562 cells assessed as growth inhibition at 10 uM after 48 hrs by sulphorhodamine B assay; settings: K562, 48 h, read-out: GI; outline: as §1
NCI-H522 = assay: Cytotoxicity against human NCI-H522 cells assessed as growth inhibition at 10 uM after 48 hrs by sulphorhodamine B assay; settings: NCI-H522, 48 h, read-out: GI; outline: as §1
DU-145 = assay: Cytotoxicity against human DU145 cells assessed as growth inhibition at 10 uM after 48 hrs by sulphorhodamine B assay; settings: DU-145, 48 h, read-out: GI; outline: as §1
SF-295 = assay: Cytotoxicity against human SF295 cells assessed as growth inhibition at 10 uM after 48 hrs by sulphorhodamine B assay; settings: SF-295, 48 h, read-out: GI; outline: as §1
CCRF-CEM = assay: Cytotoxicity against human CCRF-CEM cells assessed as growth inhibition at 10 uM after 48 hrs by sulphorhodamine B assay; settings: read-out: GI; outline: as §1
T47D = assay: Cytotoxicity against human T47D cells assessed as growth inhibition at 10 uM after 48 hrs by sulphorhodamine B assay; settings: read-out: GI; outline: as §1

COc1ccc(-c2c(C#N)c(N)nc3c2CCCC3C)cc1 (stereo unspecified)
inhibition of growth at 10 µM (MCF7): 10%
inhibition of growth at 10 µM (SF-268): < 10%
inhibition of growth at 10 µM (HCT-15): 25.3%
inhibition of growth at 10 µM [1]: < 10%
inhibition of growth at 10 µM (MOLT-4): 21.3%
inhibition of growth at 10 µM (UO-31): < 10%
inhibition of growth at 10 µM (A549): 15.7%
inhibition of growth at 10 µM (HT-29): < 10%
inhibition of growth at 10 µM (HCT-116): 15.7%
inhibition of growth at 10 µM (OVCAR-4): 17.2%
inhibition of growth at 10 µM (SNB-75): 25.3%
inhibition of growth at 10 µM (SK-MEL-2): < 10%
inhibition of growth at 10 µM (MDA-MB-435): < 10%
inhibition of growth at 10 µM (U-251): 20%
inhibition of growth at 10 µM (MDA-MB-468): 15.2%
inhibition of growth at 10 µM (IGROV-1): < 10%
inhibition of growth at 10 µM (SR): 36.6%
inhibition of growth at 10 µM (SK-MEL-5): 14.5%
inhibition of growth at 10 µM (LOX IMVI): 12.3%
inhibition of growth at 10 µM (CAKI-1): < 10%
inhibition of growth at 10 µM (OVCAR-5): < 10%
inhibition of growth at 10 µM (PC-3): 16.2%
inhibition of growth at 10 µM (RPMI-8226): 34.1%
inhibition of growth at 10 µM (SK-OV-3): < 10%
inhibition of growth at 10 µM (HOP-92): 20%
inhibition of growth at 10 µM (RXF 393): 11.1%
inhibition of growth at 10 µM (M14): < 10%
inhibition of growth at 10 µM (HL-60(TB)): 11.7%
inhibition of growth at 10 µM (Hs-578T): < 10%
inhibition of growth at 10 µM (ACHN): < 10%
inhibition of growth at 10 µM (A498): < 10%
inhibition of growth at 10 µM (NCI-H23): 11%
inhibition of growth at 10 µM (NCI/ADR-RES): 24.1%
inhibition of growth at 10 µM (SNB-19): 11%
inhibition of growth at 10 µM (UACC-62): 20%
inhibition of growth at 10 µM (K562): 28.4%
inhibition of growth at 10 µM (NCI-H522): 14.6%
inhibition of growth at 10 µM (DU-145): < 10%
inhibition of growth at 10 µM (SF-295): < 10%
inhibition of growth at 10 µM (CCRF-CEM): 16.3%
inhibition of growth at 10 µM (T47D): 41%
